# Xi reactivation = reactivates the inactive X chromosome in mouse fibroblasts. 360,000 compounds, 0.055% hits. XiGFP mouse fibroblasts, % GFP-positive cells imaging, 3 d; cells co-treated with 5-aza-dC sensitizer; scaled so ellipticine positive control = 100%. activation, % at 7.58 µM;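 active = mean normalized replicate activation at least 10% and every replicate at or above 10%; inconclusive = only one of the two criteria met; inactive = mean below 10% and not all replicates reach 10%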;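 also: 0% = median of on-plate neutral control wells and 100% = ellipticine 6 µM median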
#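 assay system = SV40-immortalized XiGFP fibroblast cells, line 68-5-11 | buffer or medium = DMEM plus 5-aza-dC sensitizer | doses = single-point pinned compound dosing | times = 3-day compound exposure, then 15 min fixation at room temperature | benchmarks = positive control ellipticine, 6 µM final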
# TROY signal inh = blocks TROY-dependent signaling in reporter cells; 360,000 compounds, 0.98% hits; inhibition, % at 10 µM; Q293 LMP1-TROYcd NF-kB luciferase reporter, 4 h;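 active = compounds whose plate-normalised and pattern-corrected inhibition of the luciferase reporter signal at the single screening dose is 50% or more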
# FN deposit inh = fibronectin deposition inhibition | inhibition, % at 12.6 µM | AID 743247 | 350,000 compounds, 0.086% hits | AH1F fibroblasts, Alexa488-fibronectin deposition fluorescence, overnight;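 active = mean inhibition across replicates of 30% or more, regardless of how many single replicates reach that level; inconclusive = mean under 30% yet at least half of replicates reach 30%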;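 also: positive control wells lacked labelled fibronectin entirely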
#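 test system = AH1F fibroblasts assembling fluorescent fibronectin matrix | quantity = 10000 AH1F cells per well | buffer or medium = DMEM plus 2% serum, read in PBS | doses = single dose, pinned | incubation = 1 h cell attachment, overnight exposure to compound and label | detection = fluorescence at 485 nm excitation, 525 nm emission | read-out basis = inhibition from reduced deposited-fibronectin fluorescence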
# LGR2 antag = blocks bursicon-induced cAMP signaling via Drosophila LGR2; HEK293 LGR2, CRE-luciferase, bursicon-stimulated, 4 h; 380,000 compounds, 0.35% hits; AID 720647; inhibition, % at 9.99 µM;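 active = drop in luminescence signal, shown as inhibition above about 50% in the replicate tests, limit read from the data, passing the limit was not always enough; inconclusive = probably only some replicates passing the limit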;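 also: agonist challenge used bursicon conditioned medium at about half maximal strength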
# TWEAK-Fn14 inh = TWEAK-Fn14 signaling inhibition; inhibition, % at 10 µM; 360,000 compounds, 2% hits; AID 1159606; TWEAK-stimulated Fn14 reporter cells, luciferase luminescence, 8 h; in the data active = inhibition above about 50%
# EWS-Fli inh = inhibitors of EWS/Fli oncoprotein transcriptional activity; inhibition, % at 12.6 µM; AID 651661; A673 NR0B1-luciferase reporter, viability-normalised; 350,000 compounds, 0.67% hits;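 active = mean inhibition of at least 50% after viability correction, with every replicate also passing that limit; inconclusive = mean reaches 50% but only one of two replicates passes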;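 also: firefly luciferase signal divided by Alamar Blue viability fluorescence both relative to DMSO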
# * hit, by the source's call; ? = inconclusive; / = not tested or not shown; ! = not active in a repeat. This is a sample that favours compounds with a hit; in the whole collection about 2.3% have one here.
SMILES,Xi reactivation,TROY signal inh,FN deposit inh,LGR2 antag,TWEAK-Fn14 inh,EWS-Fli inh
C[C@H]1CN([C@@H](C)CO)C(=O)c2cc(N(C)C)ccc2O[C@H]1CN(C)C(=O)NC1CCCCC1,0,/,/,11,/,/
C[C@@H]1CN([C@@H](C)CO)C(=O)c2cc(NC(=O)CCCN(C)C)ccc2O[C@@H]1CN(C)Cc1ccc(Cl)c(Cl)c1,0,/,2,10,/,2
COc1cc(S(=O)(=O)NCc2ccncc2)c(OC)cc1Br,0,16,-2,16,14,/
C[C@@H]1CN([C@@H](C)CO)C(=O)c2cc(NC(=O)Cc3ccccc3)ccc2O[C@@H](C)CCCCO[C@H]1CN(C)C(=O)c1ccccc1,0,/,/,6,/,-2
O=C(Nc1ccncc1)c1ccc2c(c1)OCCO2,/,-19,/,/,9,/
Nc1ncnc2c(C3OC(CO)C(O)C3O)c[nH]c12 (stereo unspecified),1,71*,24,101*,101*,46
CO[C@@H]1CN(C)C(=O)c2cc(NC(=O)C3CCC3)ccc2OC[C@H](C)N(Cc2ccc(F)cc2)C[C@@H]1C,0,/,-6,-15,/,7
CS(=O)(=O)n1nc(OC(=O)c2cccc3ccccc23)cc1N,/,40,3,/,56*,/
O=C(Nc1cnc2sccn2c1=O)c1ccc(Cl)cc1Cl,/,-18,-5,25,56*,/
CCS(=O)(=O)N1CCC2(CC1)CN(C(=O)c1ccc(F)cc1)[C@@H](CO)c1[nH]c3cc(OC)ccc3c12,0,/,/,-11,/,-9
CCCCCCNC(=O)CC(c1ccccc1)c1cc(Br)ccc1O (stereo unspecified),/,55*,/,?,42,/
CCN(CC)C(=O)c1cccc(-c2csc(C(O)c3cccc(Cl)c3)n2)c1 (stereo unspecified),0,45,2,25,61*,13
CC(C)NC(=O)Nc1ccc2c(c1)C(=O)N([C@H](C)CO)C[C@@H](C)[C@H](CN(C)C(=O)Nc1ccc3c(c1)OCO3)OCCCC[C@@H](C)O2,0,/,-1,8,/,-11
CC(C)NC(=O)N(C)C[C@H]1Oc2ccc(NC(=O)Nc3cccc4ccccc34)cc2CC(=O)N([C@@H](C)CO)C[C@H]1C,0,/,/,1,/,12
CCCCn1c(NC(=O)c2ccccc2)c(C#N)c2nc3ccccc3nc21,/,68*,-7,/,64*,/
O=C1C(Br)=C(c2ccccc2)C(c2ccccc2)=C1c1ccccc1,/,-4,/,/,57*,/
COc1cccc(C#Cc2ccc3c(c2)[C@@H]2[C@@H](CCN2S(=O)(=O)c2ccc(C)cc2)[C@H](CO)N3)c1,0,/,9,/,/,/
O=C(c1ccccc1)c1c2c(cc3sc4ccccc4[n+]13)-c1cccc3cccc-2c13,73*,40,-1,48,60*,/
CCCCNc1nc(N)nc(-c2cc(Cl)ccc2O)n1,1,28,8,2,82*,/
CCN(CC)CCNC(=O)c1ccc(NC(=O)c2cn(-c3ccccc3)nc2-c2cccs2)cc1,1,-39,17,/,-28,58*
CC(=O)c1c(NCc2ccccc2)nc(=O)n(-c2ccccc2)c1C,/,-16,12,/,4,/
CO[C@H]1CN(C)C(=O)c2cc(NC(=O)Nc3ccc(Cl)c(Cl)c3)ccc2OC[C@@H](C)NC[C@@H]1C,0,/,32*!,11,/,-6
COc1ccc(COc2cc(-c3cccc(OC)c3)nc3ccc(NC(=O)c4ccccc4)cc23)cc1,0,11,-3,14,-32,58*
C[C@H]1CCCCO[C@@H](CN(C)C(=O)Nc2ccccc2)[C@@H](C)CN([C@@H](C)CO)C(=O)c2cc(NS(=O)(=O)c3ccc(F)cc3)ccc2O1,0,/,-13,/,/,/
Clc1c(Cl)c(Cl)c2n[nH]nc2c1Cl,0,60*,-2,4,-23,2
SMILES,Xi reactivation,TROY signal inh,FN deposit inh,LGR2 antag,TWEAK-Fn14 inh,EWS-Fli inh
CCn1c(SCC(=O)Nc2ccccc2C)nnc1-c1ccccc1O,/,3,-2,2,12,/
CCCNC(=O)N1CC2(CCN(S(=O)(=O)CC)CC2)c2c(n(C)c3cc(OC)ccc23)[C@H]1CO,0,/,/,-11,/,4
O=C(O)CCSc1nnc(-c2ccc3c(c2)OCO3)o1,/,52*,/,/,82*,/
C[C@H](CO)N1C[C@H](C)[C@@H](CN(C)Cc2ccc(C(=O)Nc3ccccc3N)cc2)Oc2c(NS(=O)(=O)c3ccccc3)cccc2C1=O,0,/,/,10,/,-7
CCCNC(=O)Nc1ccc2c(c1)C(=O)N(C)[C@@H]1CC[C@H](CC(=O)O)O[C@H]1CO2,0,/,-19,9,/,5
CC(C)(C)C(=O)Cn1ncc(Br)c(Br)c1=O,3,53*,15,103*,79*,28
CN(C)c1nc(OCCOC(=O)COc2ccc(Cl)cc2Cl)nc(N(C)C)n1,/,3,-5,/,5,/
CCNC(=O)C[C@H]1CC[C@H]2[C@@H](COc3ccc(NC(=O)Nc4ccccc4Cl)cc3C(=O)N2C)O1,0,/,0,-8,/,/
Cc1ccc(NC(=O)c2ccncc2)cc1S(=O)(=O)N(C)C,0,-3,5,4,6,8
CC(C)COC(=O)c1cccc2c1-c1ccccc1/C2=N\O,/,1,-28,/,33,/
Cc1ccc2[nH]c(C(=O)NN=C3CCCCC3)c(-c3ccccc3)c2c1,0,27,4,-1,51*,1
O=C(O/N=C\c1ccc(N2CCCCC2)c([N+](=O)[O-])c1)c1c(F)cccc1F,/,/,/,/,78*,/
COc1ccc(S(=O)(=O)N(C)C[C@H]2OCc3cnnn3CCCC(=O)N([C@@H](C)CO)C[C@@H]2C)cc1,0,/,-22,15,/,-6
COc1ccc(C(=O)/C(C#N)=N/Nc2cccc([N+](=O)[O-])c2)cc1,0,59*,-3,-18,60*,62*
COc1ccc(N/C=C2\CCc3ccccc3C2=O)cc1,0,70*,3,81*,87*,43
O=C(C=Cc1ccccc1Cl)c1ccccc1,0,-46,5,-43,-3,-21
CO[C@H]1CN(C)C(=O)c2cc(NC(=O)c3ccccc3)ccc2OC[C@@H](C)N(C)C[C@H]1C,0,/,-4,-17,/,0
C[C@@H]1CCCCO[C@H](CN(C)S(=O)(=O)c2ccc(Cl)cc2)[C@H](C)CN([C@H](C)CO)C(=O)c2cc(NC(=O)CCC(F)(F)F)ccc2O1,0,/,12,5,/,10
O=C(O/N=C\c1ccc(N2CCCCC2)c([N+](=O)[O-])c1)c1cccc(Cl)c1,/,12,/,/,-9,/
COc1cccc(S(=O)(=O)N[C@@H]2C=C[C@@H](CC(=O)NCc3ccncc3)O[C@H]2CO)c1,0,/,0,-5,/,6
COC(=O)C1=C(C)NC(=O)NC1c1ccc(N2CCC(c3ccccc3)=N2)cc1 (stereo unspecified),0,52*,5,2,41,9

# Screening results deposited in PubChem BioAssay by several laboratories.
